Assay outcomes as filed in PubChem BioAssay.
Only some compounds are listed: those with a hit (about 2% of all), similar ones and a draw of the others.
S100A4 MyoIIA = inhibitors of S100A4-myosin IIA peptide binding, primary screen, biochemical, fluorescence polarization, TAMRA-MyoIIA peptide; Protein S100-A4 (Homo sapiens), P26447; inhibition, % at 10.7 µM; actives 0.14% (n = 360,000); AID 652163, 2013;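 active = mean inhibition of at least 70% across replicates, with every replicate also reaching that level; inconclusive = mean inhibition reaches 70% but some replicates fall short; inactive = mean inhibition below 70%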
Target sequence (P26447 whole entry, looked up): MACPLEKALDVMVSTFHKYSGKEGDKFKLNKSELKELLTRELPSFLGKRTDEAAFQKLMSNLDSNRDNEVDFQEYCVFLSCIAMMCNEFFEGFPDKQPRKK
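Material: S100A4 monomer (human). Medium: Calcium-containing HEPES buffer, pH 7.2. Probe or stimulus: labelled myosin peptide probe, 5 nM. Compound dosing: one concentration per compound. Timing: polarization read 5 min after assay mix addition, stable 5–60 min. Benchmarks: DMSO as neutral control, TFP as positive control.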
DENV2 CPE rescue = inhibitors of DENV2 cytopathic effect, primary screen, cell-based, plate reader, single concentration | DENV2-infected cells, cytopathic effect rescue | CPE inhibition, % at 9.99 µM | actives 1.7% (n = 350,000) | AID 651640, 2012; in the data active = CPE inhibition above about 20%, passing the limit was not always enough; inconclusive = no clear call, values can overlap the other calls; tested in BHK-21 cells;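 note: 0% = median of neutral control wells and 100% = median of positive control wells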
XiGFP reactiv = activators of inactive X chromosome reactivation, primary screen, imaging, XiGFP fibroblasts, GFP high-content imaging, set 2; XiGFP mouse fibroblasts, % GFP-positive cells imaging, 3 d; cells co-treated with 5-aza-dC sensitizer; scaled so ellipticine positive control = 100%; activation, % at 7.58 µM; actives 0.055% (n = 360,000); AID 743238, 2013;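 active = mean normalized replicate activation at least 10% and every replicate at or above 10%; inconclusive = only one of the two criteria met; inactive = mean below 10% and not all replicates reach 10%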;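 note: 0% = median of on-plate neutral control wells and 100% = ellipticine 6 µM median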
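Material: XiGFP fibroblasts, SV40-immortalized; Buffer or medium: DMEM containing 5-aza-dC; Compound dosing: single point; Times: 3 days compound exposure.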
E-sel inducer = E-selectin induction in HUVECs, primary screen, imaging, HUVEC, immunofluorescence imaging, single point. P16581. normalized: neutral wells 0, TNF-alpha wells 100. activation, % at 7.58 µM. actives 0.37% (n = 260,000). AID 686992, 2013;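 active = mean E-selectin-positive cell signal at least 10% of the positive control, reached in at least 60% of replicates, without over 20% cell loss; inconclusive = no rule given, readout overlaps actives, possibly toxicity-flagged; inactive = the rest, including those meeting only one limit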
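System: HUVEC / Compound: single concentration / Signal: immunofluorescence imaging / Read-out: percent E-selectin-positive cells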
* hit, by the source's call; u = inconclusive; x = no result given.

SMILES	S100A4 MyoIIA	DENV2 CPE rescue	XiGFP reactiv	E-sel inducer
O=C(COC(=O)COc1ccccc1[N+](=O)[O-])Nc1cccc(Br)c1	x	x	0	-1
Cn1nc(C(C)(C)C)cc1N1C(=O)CCC1(C)C(=O)Nc1ccc2c(c1)OCCO2 (stereo not drawn)	-8	24*	0	0
c1ccc2c(CSc3nnc(-c4ccncc4)o3)cccc2c1	x	x	x	0
C[C@@H]1CN([C@@H](C)CO)C(=O)c2cc(NC(=O)Nc3ccccc3)ccc2O[C@@H](C)CCCCO[C@H]1CN(C)Cc1ccc(C(=O)O)cc1	-7	3	0	0
CN(CC(=O)Nc1ccc(Cl)cc1)C(=O)CCc1nc2sc3c(c2c(=O)[nH]1)CCCC3	0	31*	0	x
O=C1CCC(C(=O)OCC(=O)Nc2ccc(SC(F)F)cc2)=NN1	5	29*	0	x
O=C(C[C@H]1CC[C@H]2[C@@H](COC[C@@H](O)CN2Cc2ccccc2F)O1)N1CCc2ccccc2C1	3	-8	0	0
COc1ccc2c3c([nH]c2c1)[C@@H](CO)N(C(=O)c1cccnc1)CC31CN(Cc2ccccc2)C1	-8	35*	0	0
COCCCNC(=O)c1ccc2c(=O)n(Cc3ccc(Cl)cc3)c(=S)[nH]c2c1	7	8	0	49*
C[C@@H]1CN([C@@H](C)CO)C(=O)c2cc(NC(=O)Nc3cccc4ccccc34)ccc2O[C@@H](C)CCCCO[C@H]1CN(C)CC1CCCCC1	-8	28*	-1	1
CC(C)NC(=O)N(C)C[C@@H]1Oc2ccc(NC(=O)Cc3ccccc3)cc2C(=O)N([C@@H](C)CO)C[C@H]1C	-8	-3	1	x
CCCCN1C(=O)C2Cc3c([nH]c4ccccc34)CN2C1=S (stereo not drawn)	-3	x	0	-1
Cn1c(CCN2CCCC2)nc2cc(NC(=O)COc3ccc(Cl)cc3)ccc21	-1	-3	0	0
Cc1ccc(NC(=O)CSC2=NN3CCCC(=O)N=C3S2)c(C)c1	-1	1	0	-2
C[C@H]1CN([C@@H](C)CO)S(=O)(=O)c2ccc(C#CCN(C)C)cc2O[C@H]1CN(C)C(=O)C1CCC1	-1	29*	0	0
CN(C)C(=O)c1cccc(-c2ccc([C@H]3[C@H]4CN(C(=O)CC5CC5)CC(=O)N4[C@H]3CO)cc2)c1	-2	21*	0	0
O=C(Nc1cccc(S(=O)(=O)N2CCCCC2)c1)C1CC(=O)N(Cc2ccccc2)C1 (stereo not drawn)	-6	-7	0	x
C#CCN1C=C(C(=O)OCC)C(C)N(Cc2ccccc2I)S1(=O)=O (stereo not drawn)	0	74*	0	3
CCC(C)[C@H](NC(=O)[C@@H]1Cc2ccccc2CN1)C(=O)NCc1ccc(C)cc1 (stereo partly drawn)	-3	92*	4	x
C[C@H]1CN([C@@H](C)CO)C(=O)c2cc(NS(=O)(=O)c3cccs3)ccc2O[C@H]1CN(C)S(C)(=O)=O	-2	u	0	449*
COc1ccc([C@H]2C[C@@H](n3cc(C4CC4)nn3)[C@H](O)CN2Cc2cccs2)cc1	-3	35*	1	x
CC(C)(C)C(=O)Nc1ncccc1C(O)c1cccc(C(F)(F)F)c1 (stereo not drawn)	4	x	0	x
C[C@H](CO)N1C[C@H](C)[C@@H](CN(C)Cc2ccc(Cl)c(Cl)c2)OCCCC[C@H](C)Oc2ccc(NC(=O)Nc3cccc4ccccc34)cc2C1=O	3	33*	-1	1
CNC[C@H]1OCCCC[C@@H](C)Oc2ccc(NS(=O)(=O)c3c(C)noc3C)cc2C(=O)N([C@H](C)CO)C[C@H]1C	x	-12	0	0
CN(C)CC(=O)N1[C@H](C#N)[C@H](c2ccc(-c3cccc(C(=O)N(C)C)c3)cc2)[C@@H]1CO	-8	u	0	0
SMILES	S100A4 MyoIIA	DENV2 CPE rescue	XiGFP reactiv	E-sel inducer
C[C@@H]1CN([C@@H](C)CO)C(=O)c2c(c3ccccc3n2C)-c2ccccc2CO[C@H]1CN(C)Cc1cccc(O)c1	14	25*	0	0
C[C@H]1CCCCO[C@H](CN(C)C)[C@@H](C)CN([C@@H](C)CO)C(=O)c2cc(NC(=O)Nc3cccc4ccccc34)ccc2O1	19	u	-1	0
CCCC(=O)Nc1ccc2c(c1)C(=O)N(C)C[C@H](OC)[C@H](C)CN(Cc1ccc(-c3ccccn3)cc1)[C@@H](C)CO2	-7	28*	0	0
CN1CCN(C(=O)c2ccc3c(c2)S(=O)(=O)c2ccccc2C3=O)CC1	-2	63*	0	0
COc1ccc(S(=O)(=O)N(CC(C)C)CC(C)C)c2cccnc12	-4	57*	0	0
Cc1c(NC(=O)CSc2nnc(Nc3ccccc3)s2)c(=O)n(-c2ccccc2)n1C	x	x	1	2
COC(=O)C1=C(C)N(Cc2ccc(Br)cc2)C(=S)NC1c1cccc(F)c1 (stereo not drawn)	0	26*	0	0
COc1ccc(/C=C(/NC(=O)c2ccccc2)C(=O)NCc2ccncc2)cc1	-5	u	0	0
Cc1noc(C)c1S(=O)(=O)Nc1ccc2c(c1)C(=O)N([C@H](C)CO)C[C@H](C)[C@H](CN(C)Cc1ccc(C(=O)O)cc1)OCCCC[C@H](C)O2	-22	-3	0	1
O=C(C1CC1)N1CC[C@@H]2[C@H]1c1cc(-c3ccc(F)cc3)ccc1N[C@@H]2CO	x	122*	0	1
Fc1ccc(CNc2ccc(N3CCN(Cc4ccccc4)CC3)cc2)cc1	4	2	0	0
O=C(NCCc1ccccc1)C(=O)NCC1OCCN1S(=O)(=O)c1ccc(Cl)cc1 (stereo not drawn)	2	3	0	1
CCN(CC(=O)Nc1c(F)cccc1F)C(=O)CNC(=O)c1cccs1	87*	3	0	-1
COc1cc(C(=O)NCC(=O)Nc2c(C)cccc2C)ccc1OCC(=O)N1CCOCC1	-3	-3	0	0
C[C@@H]1CN([C@H](C)CO)S(=O)(=O)c2ccc(/C=C/c3ccccc3)cc2O[C@@H]1CN(C)C(=O)CN1CCOCC1	9	-3	-1	0
O=C(c1cc2c(c(-c3cccc(Br)c3)n1)[C@H](CCO)NC2)N1CCCCC1	-21	35*	0	16
CC(C)(C)Nc1c(C2CCNCC2)nc2c(OCc3ccccc3)cccn12	-3	1	0	0
COc1ccccc1Nc1ncnc2c1c(C)c(C)n2CCCN(C)C	-2	42*	0	0
C[C@@H]1CN([C@@H](C)CO)C(=O)c2cc(NC(=O)Nc3cccc4ccccc34)ccc2O[C@H]1CN(C)Cc1ccc(C(=O)Nc2ccccc2N)cc1	-11	10	0	4
Cc1ccc(S(=O)(=O)Nc2ccc3c(c2)C(=O)N([C@H](C)CO)C[C@@H](C)[C@H](CN(C)S(=O)(=O)c2c(C)noc2C)OCCCC[C@@H](C)O3)cc1	-15	-12	0	x
C[C@H](CO)N1C[C@H](C)[C@H](CN(C)CC2CC2)Oc2c(NC(=O)C3CC3)cccc2C1=O	2	-8	0	64*
CC(=O)c1cccc(S(=O)(=O)NCC(C)(C)N2CCOCC2)c1	-1	-3	0	2
O=C1NC[C@H](Cc2ccccc2)N(CC2CCN(CCCCc3ccccc3)CC2)C1=O	-3	35*	0	x
CN1/C(=C/c2cccc[n+]2CCO)Sc2ccccc21	-6	u	0	0
CN1C(=O)c2cc(NC(=O)Cc3cccs3)ccc2OC[C@@H]2O[C@H](CC(=O)NCC3CCCCC3)CC[C@H]21	-4	132*	0	0
